Test results from publication PMC10454840 (Drug Design, Development and Therapy, 2023).

What was measured:
[1] = tested on: cysts from E. granulosus s.s.-infected mice; assay: TEM observation of cysts from treated infected mice; type: in vivo, Kunming mice; settings: 50 mg/kg, oral, 28 days
Outline: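 Female Kunming mice, 8 weeks old, were infected intraperitoneally with 50 in vitro-derived microcysts. Infection was confirmed by B-mode ultrasound at 6 months, and mice were randomised into groups of 6. Test compound was given in 0.5% CMC-Na by daily oral gavage (0.1 mL/10 g) for 28 days against a vehicle control. Peritoneal cysts were isolated, and randomly selected cysts were examined by TEM.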

E. granulosus s.s. PSCs = assay: In vitro drug treatment of PSCs, viability by 1% eosin staining; type: cell-based, Echinococcus granulosus sensu stricto; settings: Echinococcus granulosus, 48 h, read-out: viability of PSCs
Outline: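 Protoscoleces came from sheep cysts. They were washed in PBS, digested with 1% pepsin for 30 min and cultured in RPMI 1640 with 10% FBS and penicillin/streptomycin at 37 °C, 5% CO2 for 3 days, with viability above 98%. Wells held 200 PSCs. Compounds came from 20 mM DMSO stocks, at 40 μM final for screening, then 40–240 μM. The control was 1% DMSO. After 48 h, 1% eosin marked dead PSCs red. Three independent experiments, mean ± S.D.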

PC12 cells [2] = assay: MTT cytotoxicity assay in PC12 cells; type: cell-based; settings: 200 μM, 48 h
Outline: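 PC12 cells in log phase were grown in RPMI 1640 with 10% horse serum, 5% FBS and penicillin/streptomycin, then seeded at 1×10^4 per well and settled for 12 h at 37 °C, 5% CO2. Compounds were added at 6.25–200 μM final, in triplicate, with a DMSO control, for 48 h. Serum-free medium plus MTT followed for 4 h, then formazan lysate and absorbance at 570 nm. Inhibition = [1−(ODtreated−ODblank)/(ODcontrol−ODblank)]×100%.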

[3] = tested on: E. granulosus s.s.-infected mice; assay: Drug treatment of E. granulosus s.s.-infected mice, cyst weight; type: in vivo, Kunming mice; settings: 50 mg/kg/day oral, 28 days
PC12 cells [4] = assay: Hoechst 33342 staining assay of PC12 cell apoptosis; type: cell-based; settings: 200 μM, 48 h
Outline: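 PC12 cells seeded at 1×10^5/well in 6-well plates and grown at 37 °C, 5% CO2 to 70–80% confluence. Test compound at 200 μM for 48 h, with a DMSO control group. Medium removed, Hoechst staining solution added for 30 min at 37 °C, cells washed three times with PBS, and nuclear morphology viewed by inverted fluorescence microscopy.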

[5] = Acute toxicity study in mice; settings: both, Kunming, mouse, in vivo, po, single oral dose

Compound: CCCSc1ccc2nc(NC(=O)OC)[nH]c2c1 [ABZ, Albendazole]
- cyst ultrastructure (TEM) [1]: fewer microtriches and an unclear germinal layer structure but clear nuclei
- viability at 40 µM (E. granulosus s.s. PSCs): 94.8 ± 5%

Compound: COc1ccc2c(c1)[nH]c1c(C)nccc12 [HM, 7-methoxy-1-methyl-9H-pyrido[3,4-b] indole]
- PC12 cell viability inhibition (PC12 cells [2]): 87.02 ± 5.65%
- cyst weight [3]: 6.53 ± 1.56 g
- PC12 cell nuclei / morphology (apoptosis) (PC12 cells [4]): reduced number of cells with varying morphological sizes and significantly denser granules or bright blue fluorescence
- cyst ultrastructure (TEM) [1]: fewer microtriches and an unclear germinal layer structure but clear nuclei
- viability at 40 µM (E. granulosus s.s. PSCs): 94.7 ± 4.52%
- LD50 at 14 days [5]: 447 mg/kg
